Results from the RNAGym collection of RNA variant scans (doi:10.1002/anie.201605470).

B1: Osa-1-4 twister ribozyme (parent)
chain: CCGCCUAACACUGCCAAUGCCGGUCCCAAGCCCGGAUAAAAGUGGAGGGGGCGG

Variants of: B1
Assay: self-cleavage, relative activity (ratio to wild type); higher = more cleavage; co-transcriptional
Summary of the method: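 The 48 positions downstream of the cleavage site in a 54-nucleotide Oryza sativa twister ribozyme template were synthesised at 97 % wild-type base and 1 % of each other base. The template was transcribed in vitro at 37 °C for 2 h, with self-cleavage allowed during transcription. Reads with or without upstream sequence after deep sequencing marked cleavage status, and relative activity is fraction cleaved normalised to wild type.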

In order of falling self-cleavage:
1. CCGCCUAACACUGCCAAUGCCGUUCCCAAGCGCGGAUAAAAGUGGAGGGGGCGG [C32G G23U]  0.29
2. CCGCCUAACACUGCCAAUGCCGAUCCCAAGCGCGGAUAAAAGUGGAGGGGGCGG [C32G G23A]  0.27
3. CCGCCUAACACUGCCAAUGCCGGUCCCAAGCGCGGAUAAAAGUGGAGGGGGUGG [C32G C52U]  0.2
4. CCGCCUAACACUGCCAAUGCCGGUCCCAAGCGCGGAUAAAAGUGGAGGGGGCGG [C32G]  0.18
5. CCGCCUAACACUGCCAAUGCCGGUCCCAAGCACGGAGAAAAGUGGAGGGGGCGG [C32A U37G]  0.18
6. CCGCCUAACACUGCCAAUGCCGGUCCCAAGCGCGGAUAAAAGUGGAGGGGGGGG [C32G C52G]  0.16
7. CCGCCUAACACUGCCAAUGCCGGUCCCAAGCACGGAAAAAAGUGGAGGGGGCGG [C32A U37A]  0.14
8. CCGCCUAACACUGCCAAUGCCGGUCCCAAGCACGGACAAAAGUGGAGGGGGCGG [C32A U37C]  0.13
9. CCGCCUAACACUGCCAAUACCGGUCCCAAGCGCGGAUAAAAGUGGAGGGGGCGG [C32G G19A]  0.12
10. CCGCCUAACACUGCCAAUGCCGGUCCCAAGCGCGGAUAAAAGUGGAGGGGGAGG [C32G C52A]  0.12
11. CCGCCUAACACUGCCAAUGCCGGUCCCAAGCGCGGAUAAAAGUAGAGGGGGCGG [C32G G44A]  0.11
12. CCGCCUAAGACUGCCAAUGCCGGUCCCAAGCGCGGAUAAAAGUGGAGGGGGCGG [C32G C9G]  0.11
13. CCGCCUAACACUGCCAAUGCCAGUCCCAAGCGCGGAUAAAAGUGGAGGGGGCGG [C32G G22A]  0.1
14. CCGCCUAACACUGCCAAUGCCGGUCCCAAGCGCGGAUAAAAAUGGAGGGGGCGG [C32G G42A]  0.09
15. CCGCCUAACACUGCCAAUGCCGGUCCCAAGCGCGAAUAAAAGUGGAGGGGGCGG [C32G G35A]  0.09
16. CCGCCUAACACUGCCAAUGCCGGUCCCAAGCGCAGAUAAAAGUGGAGGGGGCGG [C32G G34A]  0.09
17. CCGCCUAACACUGCCAAUGCCGGUCCCAAGCGCGGAUAAAAGUGGAAGGGGCGG [C32G G47A]  0.09
18. CCGCCUAACACUGCCAAUGCCGGUCCCAAGCGCGGAUAAAACUGGAGGGGGCGG [C32G G42C]  0.08
19. CCGCCUAACACUGCCAAUGCCGCUCCCAAGCGCGGAUAAAAGUGGAGGGGGCGG [C32G G23C]  0.08
20. CCGCCUAACACUGCCAAUGCCGGUCCCAAGCGCGGAUAAAAGUUGAGGGGGCGG [C32G G44U]  0.08
21. CCGCCUAACACUGCCAAUGCCGGUCCCAAGCGCGUAUAAAAGUGGAGGGGGCGG [C32G G35U]  0.08
22. CCGCCUAACACUGCCAAUGCCGGUCCCAAGCGCUGAUAAAAGUGGAGGGGGCGG [C32G G34U]  0.08
23. CCGCCUAACACUGCCAAUUCCGGUCCCAAGCGCGGAUAAAAGUGGAGGGGGCGG [C32G G19U]  0.07
24. CCGCCUAACACUGCCAAUGCCGGUCCCAAGCGAGGAUAAAAGUGGAGGGGGCGG [C32G C33A]  0.07
25. CCGCCUAACACUGCCAAUGCCGGUCCCAAGCGUGGAUAAAAGUGGAGGGGGCGG [C32G C33U]  0.07
26. CCGCCUAACACUGCCAAUGCCGGUCCCAAGCGCGGAUAAAAGUCGAGGGGGCGG [C32G G44C]  0.07
27. CCGCCUAACACUGCCAAUGCCGGUCCCAAGCACGGAUAAAAGAGGAGGGGGCGG [C32A U43A]  0.07
28. CCGCCUAACACUGCCAAUGCCGGUCCCAAGCGCGCAUAAAAGUGGAGGGGGCGG [C32G G35C]  0.07
29. CCGCCUAACACUGCCAAUGCCUGUCCCAAGCGCGGAUAAAAGUGGAGGGGGCGG [C32G G22U]  0.07
30. CCGCCUAACACUGCCAAUGCCGGUCCCAAGCACGGAUAAAAGCGGAGGGGGCGG [C32A U43C]  0.06
31. CCGCCUAACACUGCCAAUGCCGGUCCCAAGCGCCGAUAAAAGUGGAGGGGGCGG [C32G G34C]  0.06
32. CCGCCUAACACUGCCAAUGCCGGUCCCAAGCGGGGAUAAAAGUGGAGGGGGCGG [C32G C33G]  0.05
33. CCGCCUAACACUGCCAAUGCCGGUCCCAAGCACGGAUAAAAGGGGAGGGGGCGG [C32A U43G]  0.05
34. CCGCCUAACACUGCCAAUGCCGGUCCCAAGCGCGGAUAAAAGUGAAGGGGGCGG [C32G G45A]  0.05
35. CCGCCUAACACUGCCAAUGCCGGUCCCAAGCGCGGAUAAAAUUGGAGGGGGCGG [C32G G42U]  0.04
36. CCGCCUAACACUGCCAAUGCCGGCCCCAAGCACGGAUAAAAGUGGAGGGGGCGG [C32A U24C]  0.04
37. CCGCCUAACACUACCAAUGCCGGUCCCAAGCGCGGAUAAAAGUGGAGGGGGCGG [C32G G13A]  0.04
38. CCGCCUAACACUGCCAAUGCCGGUCCCAAGCGCGGAUAAAAGUGUAGGGGGCGG [C32G G45U]  0.04
39. CCGCCUAAUACUGCCAAUGCCGGUCCCAAGCGCGGAUAAAAGUGGAGGGGGCGG [C32G C9U]  0.04
40. CCGCCUAACACUGCCAAUGCCCGUCCCAAGCGCGGAUAAAAGUGGAGGGGGCGG [C32G G22C]  0.04
41. CCGCCUAACACUGCCAAUCCCGGUCCCAAGCGCGGAUAAAAGUGGAGGGGGCGG [C32G G19C]  0.03
42. CCGCCUAACACUGCCAAUGCCGGUCCCAAACGCGGAUAAAAGUGGAGGGGGCGG [C32G G30A]  0.03
43. CCGCCUAACACUGCCAAUGCCGGUCCCAAGCGCGGAUAAAAGUGCAGGGGGCGG [C32G G45C]  0.03
44. CCGCCUAAAACUGCCAAUGCCGGUCCCAAGCGCGGAUAAAAGUGGAGGGGGCGG [C32G C9A]  0.03
45. CCGCCUAACACUGCCAAUGCCGGGCCCAAGCACGGAUAAAAGUGGAGGGGGCGG [C32A U24G]  0.02
46. CCGCCUAACACUCCCAAUGCCGGUCCCAAGCGCGGAUAAAAGUGGAGGGGGCGG [C32G G13C]  0.02
47. CCGCCUAACACUGCCAAUGCCGGUCCCAACCGCGGAUAAAAGUGGAGGGGGCGG [C32G G30C]  0.02
48. CCGCCUAACACUGCCAAUGCCGGUCCCAAUCGCGGAUAAAAGUGGAGGGGGCGG [C32G G30U]  0.02
49. CCGCCUAACACUUCCAAUGCCGGUCCCAAGCGCGGAUAAAAGUGGAGGGGGCGG [C32G G13U]  0.01
